The source of these data is ChEMBL document CHEMBL1122263, “Resolution and absolute configuration of an ergoline-related dopamine agonist, trans-4,4a,5,6,7,8,8a,9-Octahydro-5-propyl-1H(or 2H)-pyrazolo[3,4-g]quinoline” (J Med Chem, 1983).

Several values for one entry are separate records, joined by “and”; a condition that tells them apart may be missing. Equal entries are not always repeated.

In assay [1] the test system is Rattus norvegicus. The assay can be described thus: Effect on Turning behavior in male rats with unilateral 6-hydroxydopamine-induced lesions of the nigrostriatal tract at 500 ug/kg ip. It counts as functional. The method in brief:
(§1)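 Rats carrying unilateral 6-hydroxydopamine lesions of the nigrostriatal tract, six per group, dosed ip. Contralateral turning recorded as: % of rats making at least one turn/min for 15 min; average turns in the first 15 min after turning began; turns in the first hour; and duration of turning in hours.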

Assay [2] concerns Rattus norvegicus. Kind of assay: Hypotensive activity when administered iv in pentobarbital-anesthetized, spontaneously hypertensive rats, at a dose 0.1 ug/kg. It counts as functional.
Assay [3] concerns Rattus norvegicus. Kind of assay: Hypotensive activity when administered iv in pentobarbital-anesthetized, spontaneously hypertensive rats, at a dose 1 ug/Kg. It counts as functional. The method in brief: (§2)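 Spontaneously hypertensive rats under pentobarbital anesthesia, arterial BP recorded. Dosing iv, ip or intragastric at 1–1000 μg/kg. Value is maximum % change in BP, taken immediately after iv or within 30 min after ip/ig dosing. Mean ± SE of four rats.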

The test system of assay [4] is Rattus norvegicus. Kind of assay: Hypotensive activity when administered iv in pentobarbital-anesthetized, spontaneously hypertensive rats, at a dose 10 ug/Kg. It counts as functional. The method, boiled down: as §2
Assay [5] relates to Rattus norvegicus. The assay can be described thus: Hypotensive activity when administered iv in pentobarbital-anesthetized, spontaneously hypertensive rats, at a dose 100 ug/Kg. It counts as functional. The method, boiled down:
as §2

In assay [6] the test system is Rattus norvegicus. Kind of assay: Effect (% reduction) on serum levels in reserpinized male rats at a dose, 0.03 umol/kg. It counts as functional. The method in brief:
(§3)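 Prolactin assay in reserpinized male rats, run by standard methods. Doses given orally; value is % reduction of serum prolactin versus control. Significance set at p < 0.05.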

For assay [7], the system named is Rattus norvegicus. Kind of assay: Effect (% reduction) on serum levels in reserpinized male rats at a dose, 0.17 umol/kg. It counts as functional. The method, boiled down:
as §3

In assay [8] the test system is Rattus norvegicus. Kind of assay: Effect (% reduction) on serum levels in reserpinized male rats at a dose, 0.3 umol/kg. It counts as functional. The method in brief:
as §3

Assay [9] concerns Rattus norvegicus. The assay can be described thus: Effect (% reduction) on serum levels in reserpinized male rats at a dose,0.017 umol/kg. The assay is classed as functional. The method in brief: as §3
The subject of assay [10] is Rattus norvegicus. The assay can be described thus: Effect on turning behavior in male rats with unilateral 6-OH-Dopamine-induced lesions of the nigrostriatal tract at 100 ug/kg i.p. The assay is classed as functional. The method in brief:
as §1

Assay [11] is filed under the species Rattus norvegicus. Kind of assay: Effect of lordotic behavior of rats preinjection lordosis-to-mount ratio. The assay is classed as functional. The method in brief:
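Chronically ovariectomized Long-Evans hooded rats primed with 100 μg estrone sc in sesame oil 48 h before testing. Lordosis-to-mount ratio scored over 15 mounts by a sexually active male before injection. Drug given sc at 25 μg/kg in 1 mM ascorbic acid/1 mM acetic acid; retested 90 min later. N = 20; X ± SE.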

The subject of assay [12] is Rattus norvegicus. The assay can be described thus: Hypotensive activity when administered iv in pentobarbital-anesthetized, spontaneously hypertensive rats, at a dose 1000 ug/Kg. It counts as functional. The method, boiled down: as §2
For assay [13], the system named is Felis catus. Kind of assay: Effect of iv injection on arterial blood pressure in the anesthetized, normotensive cat at a dose 100 ug/kg. The assay is classed as functional.
Assay [14] deals with Felis catus. Kind of assay: Effect of iv injection on arterial blood pressure in the anesthetized, normotensive cat at a dose 10 ug/kg. The assay is classed as functional.
Assay [15] deals with Canis familiaris. The assay can be described thus: Effect of iv injection on arterial blood pressure in the anesthetized, normotensive dog at a dose 1000 ug/kg. The assay is classed as functional, Canis lupus familiaris.
Assay [16] relates to Canis familiaris. The assay can be described thus: Effect of iv injection on arterial blood pressure in the anesthetized, normotensive dog at a dose 100 ug/kg. It counts as functional, Canis lupus familiaris.
Assay [17] concerns Canis familiaris. The assay can be described thus: Effect of iv injection on arterial blood pressure in the anesthetized, normotensive dog at a dose 10 ug/kg. It counts as functional, Canis lupus familiaris.
The subject of assay [18] is Canis familiaris. Kind of assay: Effect of iv injection on arterial blood pressure in the anesthetized, normotensive dog at a dose 1 ug/kg. It counts as functional, Canis lupus familiaris.
Assay [19] deals with Rattus norvegicus. The assay can be described thus: Hypotensive activity when administered iv in pentobarbital-anesthetized, spontaneously hypertensive rats, at a dose 1 ug/kg. The assay is classed as functional. The method in brief:
as §2

In assay [20] the test system is Rattus norvegicus. Kind of assay: Hypotensive activity when administered ig in pentobarbital-anesthetized, spontaneously hypertensive rats, at a dose 1000 ug/kg. The assay is classed as functional. The method in brief:
as §2

Assay [21] deals with Rattus norvegicus. The assay can be described thus: Hypotensive activity when administered ig in pentobarbital-anesthetized, spontaneously hypertensive rats, at a dose 100 ug/kg. The assay is classed as functional. The method in brief:
as §2

Assay [22] deals with Rattus norvegicus. Kind of assay: Hypotensive activity when administered ig in pentobarbital-anesthetized, spontaneously hypertensive rats, at a dose 10 ug/kg. The assay is classed as functional. The method, boiled down: as §2
Assay [23] concerns Rattus norvegicus. Kind of assay: Hypotensive activity when administered ip in pentobarbital-anesthetized, spontaneously hypertensive rats, at a dose 1000 ug/kg. The assay is classed as functional. The method in brief:
as §2

Assay [24] has as its system Rattus norvegicus. Kind of assay: Hypotensive activity when administered ip in pentobarbital-anesthetized, spontaneously hypertensive rats, at a dose 100 ug/kg. It counts as functional. The method in brief: as §2
The subject of assay [25] is Rattus norvegicus. The assay can be described thus: Hypotensive activity when administered ip in pentobarbital-anesthetized, spontaneously hypertensive rats, at a dose 10 ug/kg. It counts as functional. The method in brief: as §2
For assay [26], the system named is Rattus norvegicus. The assay can be described thus: Hypotensive activity when administered iv in pentobarbital-anesthetized, spontaneously hypertensive rats, at a dose 1000 ug/kg. The assay is classed as functional. The method, boiled down:
as §2

Assay [27] deals with Rattus norvegicus. Kind of assay: Hypotensive activity when administered iv in pentobarbital-anesthetized, spontaneously hypertensive rats, at a dose 100 ug/kg. It counts as functional. The method, boiled down: as §2
For assay [28], the system named is Rattus norvegicus. The assay can be described thus: Hypotensive activity when administered iv in pentobarbital-anesthetized, spontaneously hypertensive rats, at a dose 10 ug/kg. The assay is classed as functional. The method, boiled down:
as §2

Assay [29] concerns Rattus norvegicus. Kind of assay: Effect of iv injection on arterial blood pressure in the anesthetized, spontaneously hypertensive rat at a dose 1 ug/kg.
Assay [30] deals with Rattus norvegicus. Kind of assay: Effect of iv injection on arterial blood pressure in the anesthetized, spontaneously hypertensive rat at a dose 10 ug/kg.
The subject of assay [31] is Rattus norvegicus. The assay can be described thus: Effect of iv injection on arterial blood pressure in the anesthetized, spontaneously hypertensive rat at a dose 100 ug/kg.
In assay [32] the test system is Rattus norvegicus. Kind of assay: Effect of iv injection on arterial blood pressure in the anesthetized, spontaneously hypertensive rat at a dose 1000 ug/kg.

On to `CCCN1CCC[C@@H]2Cc3n[nH]cc3CC21` (single isomer, unassigned; (-)), for which the Activity in the assay on Rattus norvegicus [1] stood at 100%. Besides, the BP change with Rattus norvegicus [2] is listed as -7.7%; in the assay on Rattus norvegicus [3], -14.3%; in the assay on Rattus norvegicus [4], -25.2%; in the assay with Rattus norvegicus [5], -38.6%. Besides, the Reduction is 38% with Rattus norvegicus [6], 73% in the assay with Rattus norvegicus [7], 88% in the assay on Rattus norvegicus [8] and 26% in the assay on Rattus norvegicus [9].
In turn, `CN1CCc2cccc3c2[C@H]1Cc1ccc(O)c(O)c1-3` [APOMORPHINE] registered an Activity in the assay with Rattus norvegicus [1] of 100%.
Regarding `CCCN1CCC[C@@H]2Cc3n[nH]cc3CC21` (single isomer, unassigned; (+)), the Activity is 0% and 0 in the assay with Rattus norvegicus [10]; 0% in the assay with Rattus norvegicus [1]. Further, in the assay listed under Rattus norvegicus [11], the L/M ratio was 0.12. Also, the BP change in the assay with Rattus norvegicus [2] is recorded as -8.5%; with Rattus norvegicus [3], -5.1%; with Rattus norvegicus [4], -5%; with Rattus norvegicus [5], -4.6%; in the assay on Rattus norvegicus [12] it was -6.4%.
`CCCN1CCC[C@@H]2Cc3n[nH]cc3CC21` (mixture of isomers): the BP change in the assay on Felis catus [13] is recorded as -45%; in the assay on Felis catus [14], -23%; with Canis familiaris [15], -46%; in the assay on Canis familiaris [16] it was -45%; with Canis familiaris [17], -34%; in the assay with Canis familiaris [18] it was -15%. Further, the BP change with Rattus norvegicus [19] is -12.7%; in the assay on Rattus norvegicus [20], -50.7%; in the assay on Rattus norvegicus [21], -27.6%; in the assay on Rattus norvegicus [22] it was -5.4%; in the assay with Rattus norvegicus [23], -45.7%; in the assay on Rattus norvegicus [24] it was -40.5%. The BP change in the assay on Rattus norvegicus [25] is given as -6.1%; in the assay with Rattus norvegicus [26] it was -52.2%; in the assay on Rattus norvegicus [27], -32%; with Rattus norvegicus [28] it was -22.4%; in the assay on Rattus norvegicus [29], -13%; with Rattus norvegicus [30], -22%. For the same compound, the BP change in the assay with Rattus norvegicus [31] is given as -32%; in the assay on Rattus norvegicus [32], -52%. Besides, the Reduction worked out at 20% in the assay with Rattus norvegicus [6], 65% with Rattus norvegicus [7], 76% in the assay on Rattus norvegicus [8] and 19% with Rattus norvegicus [9].
